Hits are enriched below; roughly 2.3% of the tested compounds scored in any of these assays.
PRMT1 inh: PRMT1 (human) inhibition, primary screen. AID 652257. Q99873. inhibition, % at 2.79 µM. recombinant PRMT1, activity-based probe fluorescence polarization. actives 1.3% (n = 370,000);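 active means inhibition above about 21% made by adding two undisclosed values, limit read from the data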
Fam108B counter: Fam108B inhibition, counter-screen for RBBP9 inhibitors; recombinant Fam108B, FP-Rh probe fluorescence polarization; inhibition, % at 9.51 µM; actives 0.33% (n = 300,000); AID 1947;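 active means inhibition above the screen mean inhibition plus 3 SD, computed separately per campaign, cut at about 18% in these data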;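 further: inhibitors lower polarization as less probe binds the enzyme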
PME-1 primary: blocks human protein phosphatase methylesterase 1 | recombinant PME-1, FP-Rh probe fluorescence polarization | inhibition, % at 5.9 µM | actives 0.53% (n = 320,000) | AID 2130;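 active means inhibition above the campaign mean of all compounds plus 3 SD, cut at about 26% in these data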;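 further: competitive labeling of PME-1 active site by serine hydrolase directed probe; 0% = PME-1 with DMSO and 100% = wells lacking PME-1 enzyme; inhibitors block probe labeling so polarization falls and inhibition rises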
Target sequence (Q9Y570 whole entry, looked up): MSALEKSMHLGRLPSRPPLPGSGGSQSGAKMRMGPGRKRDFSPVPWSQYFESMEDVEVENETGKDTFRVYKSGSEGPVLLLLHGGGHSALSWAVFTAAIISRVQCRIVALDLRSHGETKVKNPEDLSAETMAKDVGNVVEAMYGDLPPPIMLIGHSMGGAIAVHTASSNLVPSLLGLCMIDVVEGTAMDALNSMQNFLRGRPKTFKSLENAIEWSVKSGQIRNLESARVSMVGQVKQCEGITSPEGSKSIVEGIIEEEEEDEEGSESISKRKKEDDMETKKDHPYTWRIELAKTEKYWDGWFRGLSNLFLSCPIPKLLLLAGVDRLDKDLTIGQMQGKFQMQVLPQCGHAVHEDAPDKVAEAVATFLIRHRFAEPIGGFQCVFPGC
RBBP9 inhibitor: human RBBP9 hydrolase inhibition; inhibition, % at 7.94 µM; actives 0.2% (n = 220,000); O75884; recombinant RBBP9, FP-Rh probe fluorescence polarization;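 active means inhibition above the campaign mean of all tested compounds plus 3 SD, cut at about 14% in these data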;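 further: plate controls were DMSO wells with RBBP9 for no effect and wells lacking RBBP9 protein for full effect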
Target sequence (O75884 whole entry, looked up): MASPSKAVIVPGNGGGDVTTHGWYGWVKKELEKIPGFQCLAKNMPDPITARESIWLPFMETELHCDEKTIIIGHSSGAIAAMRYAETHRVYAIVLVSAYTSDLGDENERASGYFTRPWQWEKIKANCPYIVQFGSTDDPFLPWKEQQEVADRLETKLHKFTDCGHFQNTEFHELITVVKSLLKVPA
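System: RBBP9 protein | Quantity: 2.5 µM RBBP9 dispensing solution, before mixing | Reagent: FP-Rh probe, 375 nM dispensing solution | Timing: Enzyme-compound preincubation 30 min, then probe labeling 45 min, 25 °C | Measured by: Fluorescence polarization | Read-out: % inhibition | Replication: One well per compound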
GSTO1 inh: blocks human GSTO1 in RBBP9 counter-screen. actives 1.1% (n = 300,000). inhibition, % at 5.96 µM. recombinant GSTO1, activity-based probe fluorescence polarization;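 active means inhibition above the campaign mean inhibition plus 3 SD, cut at about 35% in these data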;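 further: 0% = GSTO1-1 with DMSO and 100% = wells lacking GSTO1-1 enzyme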
PAD4 FP inh: blocks human protein arginine deiminase 4; recombinant PAD4, RCA probe fluorescence polarization; inhibition, % at 6.36 µM; actives 0.41% (n = 330,000); AID 485272;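 active means percent inhibition above a cutoff equal to the mean of all tested compounds plus 3 SD, cut at about 15% in these data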;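 further: 0% = PAD4 with RCA probe and DMSO and 100% = probe without PAD4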
PRMT1 inh conf: PRMT1 (human) inhibition, FP confirmation | shares compounds with PRMT1 inh | recombinant His-PRMT1, activity-based probe fluorescence polarization | inhibition, % at 2.79 µM | actives 42% (n = 3,300);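 active means mean inhibition across replicates above the hit cutoff derived for the earlier primary screen, cut at about 22% in these data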
Numbers without * were called inactive.

What do the screens show for `COc1ccc(CCNC(=O)CSCC(=O)Nc2ccccc2)cc1OC`?
PRMT1 inh: -4; Fam108B counter: 2; PME-1 primary: -7; RBBP9 inhibitor: 10; GSTO1 inh: -2; PAD4 FP inh: -2

What do the screens show for `CC(C)n1c(=S)[nH]c2c1c(=O)[nH]c(=O)n2C`?
PRMT1 inh: 45*; Fam108B counter: 6; PME-1 primary: 2; RBBP9 inhibitor: 4; GSTO1 inh: 10; PAD4 FP inh: -4; PRMT1 inh conf: 47*

How did COc1ccc(C(=O)O)cc1N1C(=O)Nc2ccccc2N1O do in these assays?
PRMT1 inh: 2; Fam108B counter: -1; PME-1 primary: 0; RBBP9 inhibitor: 1; GSTO1 inh: -5; PAD4 FP inh: -7

Results for CC1=C(C(=O)OC2CCCCC2)C(c2ccccc2)NC(=O)N1 (stereo not drawn) ?
PRMT1 inh: 0; Fam108B counter: 6; PME-1 primary: 0; GSTO1 inh: -15; PAD4 FP inh: 4

How did O=C(N/N=C/c1ccc(N2CCCCC2)o1)c1ccccc1[N+](=O)[O-] do in these assays?
PRMT1 inh: 31*; Fam108B counter: 5; PME-1 primary: 1; RBBP9 inhibitor: -8; GSTO1 inh: 8; PAD4 FP inh: 1; PRMT1 inh conf: 5

What do the screens show for `C[C@H](CCC(=O)OCc1cn(CC(=O)c2ccc(O)cc2)nn1)C1CC[C@H]2[C@@H]3CC[C@@H]4C[C@H](O)CC[C@]4(C)[C@H]3C[C@H](O)[C@]12C` (stereo partly drawn)?
PRMT1 inh: -1

What do the screens show for `O=C(NN=C1C2CC3CC(C2)CC1C3)c1ccncc1`?
PRMT1 inh: 0; Fam108B counter: 4; PME-1 primary: -4; RBBP9 inhibitor: -5; GSTO1 inh: 4; PAD4 FP inh: -2

Results for Cc1cc(Br)cn2c(Cc3ccsc3)c(-c3cccc(Cl)c3)nc12 ?
PRMT1 inh: -2

Results for CCc1ccc(C2CC(=O)Nc3c2c(=O)nc2c(C)cccn32)cc1 (stereo not drawn) ?
PRMT1 inh: -4; Fam108B counter: 1; PME-1 primary: 5; RBBP9 inhibitor: -5; GSTO1 inh: 9; PAD4 FP inh: -1

Results for CC(=O)CC(=O)Nc1ccc2ccccc2c1 ?
PRMT1 inh: 1; Fam108B counter: -1; PME-1 primary: -3; RBBP9 inhibitor: -6; GSTO1 inh: -1; PAD4 FP inh: -2

Results for COc1ccc(N2C(=O)CC(Sc3nc(C)cc(C)c3C#N)C2=O)cc1 (stereo not drawn) ?
PRMT1 inh: 7; Fam108B counter: 7; PME-1 primary: -2; RBBP9 inhibitor: -9; GSTO1 inh: 1; PAD4 FP inh: -6

What do the screens show for `O=C(CCCCCn1c(SCc2ccncc2)nc2ccccc2c1=O)NCc1ccco1`?
PRMT1 inh: 46*; Fam108B counter: 5; PME-1 primary: 12; RBBP9 inhibitor: -2; GSTO1 inh: 0; PAD4 FP inh: -2; PRMT1 inh conf: 9

What do the screens show for `Cc1ccc(-c2ccccc2)n1-c1cccc(C(=O)O)c1`?
PRMT1 inh: 62*; Fam108B counter: 0; PME-1 primary: 0; RBBP9 inhibitor: -1; GSTO1 inh: 12; PAD4 FP inh: -1; PRMT1 inh conf: 11

Results for Cc1ccc(-c2nc(N)sc2CC(=O)OCC(=O)N2C(C)CCCC2C)cc1 (stereo not drawn) ?
PRMT1 inh: 49*; Fam108B counter: 3; PME-1 primary: -7; RBBP9 inhibitor: -8; GSTO1 inh: -1; PAD4 FP inh: 2; PRMT1 inh conf: 1

Results for C=CC1=C2C=C(C3CC3)N(CC3CC3)C=C2C(=O)C(C)(OC(=O)c2ccco2)C1=O (stereo not drawn) ?
PRMT1 inh: 5; Fam108B counter: -5; PME-1 primary: 2; GSTO1 inh: 20; PAD4 FP inh: 1

What do the screens show for `COc1cccc(NC(=O)C2CCCO2)c1` (stereo not drawn)?
PRMT1 inh: -1; Fam108B counter: -4; PME-1 primary: 1; GSTO1 inh: 0; PAD4 FP inh: 1

What do the screens show for `Cc1ccc(NC(=O)CC2SC3=NCCN3C2=O)cc1` (stereo not drawn)?
PRMT1 inh: 94*; Fam108B counter: -5; PME-1 primary: -8; RBBP9 inhibitor: -7; GSTO1 inh: 8; PAD4 FP inh: -5; PRMT1 inh conf: 9

Results for COc1ccc([N+](=O)[O-])cc1NC(=O)CSc1nc(C)cc(C)n1 ?
PRMT1 inh: 54*; Fam108B counter: -7; PME-1 primary: -5; RBBP9 inhibitor: -6; GSTO1 inh: -1; PAD4 FP inh: -12; PRMT1 inh conf: 45*

Results for Cc1cccc(CN2CCN(c3ccccn3)CC2)c1 ?
PRMT1 inh: 1; Fam108B counter: -4; PME-1 primary: -4; RBBP9 inhibitor: -2; GSTO1 inh: -3; PAD4 FP inh: -3

What do the screens show for `CC(=O)Nc1ccc(NC(=O)C(C)OC(=O)/C(C#N)=C/c2ccc(N(C)C)cc2)cc1` (stereo not drawn)?
PRMT1 inh: 30*; Fam108B counter: -75; PME-1 primary: -95; GSTO1 inh: -82; PAD4 FP inh: -7; PRMT1 inh conf: 39*

What do the screens show for `COc1ccc(NC(=O)/C=C/C(=O)O)c([N+](=O)[O-])c1`?
PRMT1 inh: 43*; Fam108B counter: 3; PME-1 primary: 2; RBBP9 inhibitor: -4; GSTO1 inh: 7; PAD4 FP inh: -5; PRMT1 inh conf: 1

Results for Cc1ccc(/C=C/C(=O)Nc2cccc3ncccc23)o1 ?
PRMT1 inh: 69*; Fam108B counter: -3; PME-1 primary: -1; RBBP9 inhibitor: -8; GSTO1 inh: -2; PAD4 FP inh: -1; PRMT1 inh conf: 28*

Results for CCc1nnc(N/N=C/c2cc(C)c(C)cc2C)n1N ?
PRMT1 inh: 4

How did O=C(Nc1ccc(Cl)cc1)N1CCSc2ccccc21 do in these assays?
PRMT1 inh: 0; Fam108B counter: -6; PME-1 primary: 4; RBBP9 inhibitor: 2; GSTO1 inh: 12; PAD4 FP inh: -6

Results for CC(=O)Nc1cccc(-c2nc3ccccc3c(=O)o2)c1 ?
PRMT1 inh: -2; Fam108B counter: 1; PME-1 primary: -3; RBBP9 inhibitor: 7; GSTO1 inh: 0; PAD4 FP inh: -2

How did Cc1cc(-c2nnc(SCC(=O)Nc3nc(-c4ccc(Cl)cc4)cs3)o2)no1 do in these assays?
PRMT1 inh: 42*; Fam108B counter: -7; PME-1 primary: 28*; RBBP9 inhibitor: -1; GSTO1 inh: 26; PAD4 FP inh: -13; PRMT1 inh conf: 5

Screens: PubChem BioAssay, The Scripps Research Institute Molecular Screening Center
